{
  "source": "paper PMC5338879",
  "about": "(Journal of Hypertension, 2016)",
  "key": {"[1]": {"system": "premenopausal women with female sexual dysfunction", "test": "Treatment-emergent adverse events, 12-week double-blind treatment", "type": "in vivo, human", "details": "all bremelanotide dosages; no marked dosage dependence", "how_it_was_run": "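Adverse events were queried at every clinic visit after screening. Physical examination, vital signs, 12-lead ECG and clinical laboratory tests were also performed. Events were tabulated in all participants given at least one double-blind dose.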"}, "[2]": {"details": "high sc doses, men with erectile dysfunction; cited from earlier work"}, "[3]": {"system": "men with erectile dysfunction", "details": "single sc doses of 4–6 mg; cited from earlier work"}, "[4]": {"details": "intranasal administration; cited from earlier work"}, "[5]": {"test": "Plasma pharmacokinetics after in-clinic subcutaneous doses", "type": "in vivo, human", "details": "for Cmax, mean: plasma, LC-MS/MS", "how_it_was_run": "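Blood was sampled predose and at 0.5, 1.0 and 2.0 h postdose at both double-blind in-clinic sc dosing visits (0.75, 1.25 or 1.75 mg). Plasma was assayed by validated LC-MS/MS. Noncompartmental analysis gave Cmax, Tmax, […] and AUC(0–2). For each dose level and visit, mean Cmax, range and coefficient of variation were reported.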"}, "[6]": {"system": "premenopausal women with female sexual dysfunction", "test": "Protocol-directed blood pressure-related withdrawals after randomization", "type": "in vivo, human", "how_it_was_run": "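Ambulatory BP records were screened manually and programmatically for SBP ≥150 mmHg, DBP ≥95 mmHg, SBP rise ≥30 mmHg or DBP rise ≥15 mmHg. Flagged reports went to safety staff, including a hypertension expert blinded to treatment, who also reviewed activities, HR and other medications. Participants meeting the prespecified criteria (absolute level, change from baseline, duration) were withdrawn.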"}, "[7]": {"system": "premenopausal women with female sexual dysfunction", "test": "Ambulatory BP and heart rate monitoring after in-clinic subcutaneous doses", "type": "in vivo, human", "details": "for Increase in ambulatory SBP relative to placebo (abstract): second of two doses, 0 to 4-h postdose interval", "how_it_was_run": "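Premenopausal women aged ≥21 years were randomized 1:1:1:1 to placebo or 0.75, 1.25 or 1.75 mg sc (anterior thigh or abdomen). The ambulatory monitor was fitted before each in-clinic dose and recorded at 15-min intervals. Baseline was the single-blind in-clinic placebo dose, and changes were placebo-subtracted over 0–4, >4–8, >8–24 and 0–24 h. SBP shifts were counted per 15 min against thresholds of 10/15 mmHg change and 150/160 mmHg absolute.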"}, "[8]": {"details": "initial in-clinic dose, linear regression, all dose levels"}},
  "note": "“Also recorded” adds a separate entry of the source.",
  "data": [
    {"smiles": "CCCC[C@H](NC(C)=O)C(=O)N[C@H]1CC(=O)NCCCC[C@@H](C(=O)O)NC(=O)[C@H](Cc2c[nH]c3ccccc23)NC(=O)[C@H](CCCN=C(N)N)NC(=O)[C@@H](Cc2ccccc2)NC(=O)[C@H](Cc2cnc[nH]2)NC1=O", "note": "[bremelanotide]", "values": [
      {"measurement": "Most common adverse events", "setting": "[1]", "value": "nausea, flushing, and headache"},
      {"measurement": "Tmax", "setting": "[2]", "value": "0.5 to 1", "unit": "h"},
      {"measurement": "mean half-life", "setting": "[2]", "value": "1.9 to 2.7", "unit": "h"},
      {"measurement": "Transient increases in clinic SBP", "setting": "[3]", "value": "4–5 mmHg"},
      {"measurement": "Variability in bioavailability", "setting": "[4]", "value": "wide variability in bioavailability"},
      {"measurement": "Dose proportionality of pharmacokinetics", "setting": "[5]; 0.75, 1.25, 1.75 mg sc, both in-clinic doses", "value": "dose proportionality; also recorded: dose-proportional increases in concentrations"},
      {"measurement": "Cmax", "setting": "[5]; human, in vivo, sc, 0.75 mg", "value": 37.5, "unit": "ng/mL"},
      {"measurement": "Cmax, mean", "setting": "[5]; second in-clinic dose 0.75 mg sc, n 89", "value": 37.3, "unit": "ng/mL"},
      {"measurement": "Cmax, mean", "setting": "[5]; second in-clinic dose 1.25 mg sc, n 84", "value": 60.1, "unit": "ng/mL"},
      {"measurement": "Cmax, mean", "setting": "[5]; second in-clinic dose 1.75 mg sc, n 88", "value": 77.7, "unit": "ng/mL"},
      {"measurement": "Participants withdrawn after randomization (BP-related)", "setting": "[6]; after a 0.75-mg dose, of 100", "value": 4, "unit": "%"},
      {"measurement": "Participants withdrawn after randomization (BP-related)", "setting": "[6]; after a 1.25-mg dose, of 99", "value": 9, "unit": "%"},
      {"measurement": "Participants withdrawn after randomization (BP-related)", "setting": "[6]; after a 1.75-mg dose, of 98", "value": 7, "unit": "%"},
      {"measurement": "Proportion of SBP shift events lasting 15 min or less", "setting": "[7]; after bremelanotide dosing", "value": 88, "unit": "%"},
      {"measurement": "Number of clinically important shifts in SBP (>10 or >15 mmHg) lasting more than 30 min", "setting": "[7]; all bremelanotide doses", "value": "three"},
      {"measurement": "Patients with SBP increase at least 15 mmHg for more than 30 min", "setting": "[7]; any bremelanotide group", "value": "No patient"},
      {"measurement": "Patients with SBP more than 180 mmHg for more than 15 min", "setting": "[7]; any bremelanotide group", "value": "No patient; also recorded: no sustained elevations"},
      {"measurement": "Relationship between maximal change in HR and Cmax", "setting": "[7]; [8]", "value": "no relationship observed"},
      {"measurement": "Relationship between maximal change in SBP and Cmax", "setting": "[7]; [8]", "value": "no relationship observed"},
      {"measurement": "Duration of peak increases in ambulatory BP", "setting": "[7]; sc doses, typically", "value": "less than 15 min"},
      {"measurement": "Increase in ambulatory SBP relative to placebo (abstract)", "setting": "[7]; 1.25 mg sc, P 0.076", "value": 3.0, "unit": "mmHg"},
      {"measurement": "Increase in ambulatory SBP relative to placebo (abstract)", "setting": "[7]; 1.75 mg sc, P 0.027", "value": 3.2, "unit": "mmHg"},
      {"measurement": "Mean HR reductions", "setting": "[7]; subcutaneous doses, up to 8 h following administration", "value": "4.6–6.6 bpm"}
    ]}
  ]
}
